Laboratory results from ChEMBL document CHEMBL1127811, “Inhibitors of cholesterol biosynthesis. 2. Hypocholesterolemic and antioxidant activities of benzopyran and tetrahydronaphthalene analogues of the tocotrienols” (J Med Chem, 1994).
pIC50: −log10 of the molar value. Values joined by “and” are separate entries in the source; they are usually repeats but may differ in a detail not shown here. Equal values may be shown once.

Tests used:
[1] = Oxidation potential assay as cyclic voltametry; not electrochemically active within scan range; type: functional
[2] = molecular target: T1, 3-hydroxy-3-methylglutaryl-coenzyme A reductase (Homo sapiens) (UniProt P04035); test: In vitro suppression of HMG-CoA reductase (HMGR) in Hep G2 cells; type: cell-based; design: concentration or dose not given beside the values; conditions: HepG2, concentration not given here
T1 sequence (whole entry): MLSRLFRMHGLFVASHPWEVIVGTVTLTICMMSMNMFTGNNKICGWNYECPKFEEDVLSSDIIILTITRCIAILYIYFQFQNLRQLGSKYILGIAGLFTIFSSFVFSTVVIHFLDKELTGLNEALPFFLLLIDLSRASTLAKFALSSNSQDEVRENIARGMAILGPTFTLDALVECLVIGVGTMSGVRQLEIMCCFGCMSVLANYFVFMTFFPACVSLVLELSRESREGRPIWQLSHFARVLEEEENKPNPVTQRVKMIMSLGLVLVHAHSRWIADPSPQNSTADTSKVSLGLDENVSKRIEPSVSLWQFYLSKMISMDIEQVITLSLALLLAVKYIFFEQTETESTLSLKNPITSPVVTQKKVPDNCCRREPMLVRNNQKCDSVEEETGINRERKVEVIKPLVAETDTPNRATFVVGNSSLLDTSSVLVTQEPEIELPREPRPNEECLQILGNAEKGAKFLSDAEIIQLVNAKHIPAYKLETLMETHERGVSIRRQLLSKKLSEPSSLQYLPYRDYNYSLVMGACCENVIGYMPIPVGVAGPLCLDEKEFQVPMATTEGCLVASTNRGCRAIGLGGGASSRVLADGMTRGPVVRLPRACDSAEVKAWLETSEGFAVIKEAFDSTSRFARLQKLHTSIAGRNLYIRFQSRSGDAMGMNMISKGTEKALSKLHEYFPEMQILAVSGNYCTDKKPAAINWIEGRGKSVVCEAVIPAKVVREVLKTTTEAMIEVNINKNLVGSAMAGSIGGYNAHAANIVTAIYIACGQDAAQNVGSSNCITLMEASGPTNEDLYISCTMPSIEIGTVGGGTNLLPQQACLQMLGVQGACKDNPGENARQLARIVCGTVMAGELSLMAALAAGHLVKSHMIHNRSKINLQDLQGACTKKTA
How it was run: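 HepG2 cells treated 4 h with compound at 10 μM, DMSO vehicle controls. HMG-CoA reductase activity assayed in microsomal fraction isolated at end of incubation. Mean % suppression vs controls, SD ≤ ±10%, n ≥ 8.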

HepG2 = test: In vitro inhibition of cholesterol biosynthesis in Hep G2 cells; type: functional, Homo sapiens; design: concentration or dose not given beside the values
How it was run: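 HepG2 human hepatoma cells incubated 4 h with compound at 10 μM, DMSO vehicle controls. Mean % inhibition vs controls, SD ≤ ±10%, n ≥ 8.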

Gallus gallus [3] = species on record: Gallus gallus; test: Ratio of HDL/total cholesterol value; type: functional
How it was run: (§1)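 Six-week-old male chickens fed corn-soybean control diet with test compound at 50 ppm. Birds fasted 36 h, then refed 48 h before sacrifice. Serum total, LDL and HDL cholesterol and triglycerides measured (mg/100 mL), HDL/total ratio computed. Means ± SD, n = 6–12 per group, also as % of control. Significance p < 0.01 within each study.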

Gallus gallus [4] = species on record: Gallus gallus; test: (§2) Hypocholesterolemic activity in 6-week old male mormocholesterolemic chickens using experiment 2; type: functional; how it was run: as §1
Gallus gallus [5] = species on record: Gallus gallus; test: as §2; type: functional; remark: listed apart in the source
How it was run: (§3)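 Male chickens, 6 weeks old. Test compound mixed at 50 ppm into a corn-soybean control diet; controls get the diet alone. After the feeding period, birds are fasted 36 h and refed 48 h before sacrifice. Serum total, LDL and HDL cholesterol (mg/100 mL) and triglycerides measured; expressed as mean ± SD and percent of control, n = 6–12 per group.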

[6] = Compound oxidation potential using cyclic voltametry; type: ADME
Gallus gallus [7] = species on record: Gallus gallus; test: (§4) Hypocholesterolemic activity in 6-week old male mormocholesterolemic chickens using experiment 3; type: functional; how it was run: as §1
Gallus gallus [8] = species on record: Gallus gallus; test: (§5) Hypocholesterolemic activity in 6-week old male mormocholesterolemic chickens using experiment 4; type: functional; how it was run: as §1
Gallus gallus [9] = species on record: Gallus gallus; test: (§6) Hypocholesterolemic activity in 6-week old male mormocholesterolemic chickens using experiment 1; type: functional; how it was run: as §3
[10] = LDL oxidation assay as spectrophotometric determination of TBARS; type: functional
How it was run: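 LDL (0.5 mg/mL protein stock) in saline/20 mM HEPES with drug in ethanol, oxidised by CuSO4 (4 × 10⁻⁴ M stock), 37 °C, 5 h, in duplicate. Stopped with EDTA; TCA/TBA added, boiled 30 min, A535 read. Malonaldehyde equivalents from tetramethoxypropane standard curve. IC50 = concentration inhibiting 50% TBARS vs ethanol controls.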

Gallus gallus [11] = species on record: Gallus gallus; test: as §5; type: functional; how it was run: as §3; remark: listed apart in the source
Gallus gallus [12] = species on record: Gallus gallus; test: as §4; type: functional; how it was run: as §3; remark: listed apart in the source
Gallus gallus [13] = species on record: Gallus gallus; test: as §6; type: functional; how it was run: as §1; remark: listed apart in the source

Structure (SMILES) | inhibition [2] [%] | Inhibition (HepG2) [%] | Ratio (Gallus gallus [3]) | HDL cholesterol (Gallus gallus [4]) [mg 100ml-1] | Total cholesterol (Gallus gallus [4]) [mg 100ml-1] | Triglycerides (Gallus gallus [4]) [mg 100ml-1] | LDL cholesterol (Gallus gallus [5]) [mg 100ml-1] | Potential [6] | further results
CC(C)=CCC/C(C)=C/CC/C(C)=C/CCC1(C)CCc2ccccc2O1 (stereo not drawn) | 0 | 45 | – | – | – | – | – | – | Potential [1]: Not electrochemically active
CC(C)=CCC/C(C)=C/CC/C(C)=C/CCC1CCc2cc(O)ccc2O1 (stereo not drawn) | – | 71 | 0.73 | 86 | 118 | 81 | 23 | – | –
CC(C)=CCC/C(C)=C/CC/C(C)=C/CCC1(C)CCc2cc(O)ccc2C1 (stereo not drawn) | – | 58 | 0.68 | 85 | 125 | 86 | 28 | 1.48 | –
CC(C)=CCC/C(C)=C/CC/C(C)=C/CCC1(C)CCc2cc(O)c(C)c(C)c2O1 (stereo not drawn) | 61 | 69 | 0.74 and 0.62 and 0.68 | – | – | – | – | 0.94 | HDL cholesterol (Gallus gallus [7]): 94 mg 100ml-1; Total cholesterol (Gallus gallus [7]): 151 mg 100ml-1; Triglycerides (Gallus gallus [7]): 83 mg 100ml-1; HDL cholesterol (Gallus gallus [8]): 85 mg 100ml-1; Total cholesterol (Gallus gallus [8]): 125 mg 100ml-1; Triglycerides (Gallus gallus [8]): 57 mg 100ml-1; LDL cholesterol (Gallus gallus [9]): 29 mg 100ml-1; pIC50 [10]: 5.74; LDL cholesterol (Gallus gallus [11]): 33 mg 100ml-1; LDL cholesterol (Gallus gallus [12]): 51 mg 100ml-1; HDL cholesterol (Gallus gallus [13]): 89 mg 100ml-1; Total cholesterol (Gallus gallus [13]): 121 mg 100ml-1; Triglycerides (Gallus gallus [13]): 62 mg 100ml-1
